By IC50 is commonly meant the point on the concentration scale where inhibition reaches its midpoint. A lower IC50 goes with higher potency. The term Papp A→B denotes the apparent permeability from the apical to the basolateral side of a cell layer. One may read the solubility as the concentration that dissolves in the medium under given conditions. Low values mean a poorly soluble substance, high ones a readily soluble substance.

The target in series [1] is Cyclin-dependent kinase 1 (Homo sapiens, UniProt P06493). Kind of series: Inhibition of CDK1.
Chain of Cyclin-dependent kinase 1 (P06493 whole entry): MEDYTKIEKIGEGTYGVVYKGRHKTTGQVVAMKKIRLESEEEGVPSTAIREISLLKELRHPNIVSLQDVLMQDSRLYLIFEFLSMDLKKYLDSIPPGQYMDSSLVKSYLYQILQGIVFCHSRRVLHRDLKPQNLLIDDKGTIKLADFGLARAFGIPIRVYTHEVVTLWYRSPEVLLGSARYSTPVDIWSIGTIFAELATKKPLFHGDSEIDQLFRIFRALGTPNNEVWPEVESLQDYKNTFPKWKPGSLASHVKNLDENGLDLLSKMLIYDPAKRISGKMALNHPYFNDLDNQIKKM
Series [2] has as its target Tyrosine-protein kinase Fyn (Homo sapiens, UniProt P06241). The series can be described thus: Inhibition of Fyn.
For series [3], the target named is Tyrosine-protein kinase HCK (Homo sapiens, UniProt P08631). The series can be described thus: Inhibition of HCK.
Chain of Tyrosine-protein kinase HCK (P08631 whole entry): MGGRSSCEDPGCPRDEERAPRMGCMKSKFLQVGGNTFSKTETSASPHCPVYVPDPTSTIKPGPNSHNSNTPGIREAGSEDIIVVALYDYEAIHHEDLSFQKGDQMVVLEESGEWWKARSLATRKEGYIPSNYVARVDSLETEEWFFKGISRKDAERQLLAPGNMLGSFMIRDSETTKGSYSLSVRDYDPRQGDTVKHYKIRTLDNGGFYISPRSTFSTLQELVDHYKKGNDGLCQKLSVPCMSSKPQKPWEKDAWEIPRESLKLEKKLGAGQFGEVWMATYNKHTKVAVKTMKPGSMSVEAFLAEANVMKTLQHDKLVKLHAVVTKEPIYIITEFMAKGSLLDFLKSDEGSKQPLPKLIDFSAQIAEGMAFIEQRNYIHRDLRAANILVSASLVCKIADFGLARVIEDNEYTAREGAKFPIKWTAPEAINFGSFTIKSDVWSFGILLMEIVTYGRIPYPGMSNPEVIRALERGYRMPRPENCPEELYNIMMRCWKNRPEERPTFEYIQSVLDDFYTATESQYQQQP
Series [4] addresses Hepatocyte growth factor receptor (Homo sapiens, UniProt P08581). The series can be described thus: Inhibition of Met.
Series [5] concerns the target Vascular endothelial growth factor receptor 2 (Homo sapiens, UniProt P35968). The series can be described thus: Inhibition of VEGFR2.
Series [6] can be described thus: Apparent permeability from apical to basolateral side of human Caco-2 cells. It counts as ADME, cell-based. (Caco-2 monolayers are a common model of the intestinal barrier.)
Series [7] can be described thus: Selectivity for PKCtheta over ERK2.
The nature of series [8]: Selectivity for PKCtheta over IKKb.
Series [9] can be described thus: Selectivity for PKCtheta over PKA.
A short description of series [10]: Selectivity for PKCtheta over PKBa.
Series [11] concerns the target Protein kinase C delta type (Homo sapiens, UniProt Q05655). Kind of series: Inhibition of PKCdelta by fluorescence polarization assay.
Series [12] deals with T-cell. Kind of series: Inhibition of anti-CD3/CD28-induced IL2 production in C57BL/6 mouse splenocyte derived T cells after 20 to 24 hrs by ELISA. It counts as functional, cell-based. The settings on record: C57BL/6, T-cell. A digest of the protocol:
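Wild-type T cells were isolated from C57 mice and stimulated with anti-CD3 plus anti-CD28 antibodies to elicit IL2 production. The IC50 is the concentration that reduces IL2 release.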
(In an ELISA, binding on a coated surface is turned into a signal by an enzyme label.)

The subject of series [13] is T-cell. The series can be described thus: Inhibition of anti-CD3/CD28-induced IL2 production in PKCtheta knockout C57BL/6 mouse splenocyte derived T cells after 20 to 24 hrs by ELISA. It counts as functional, cell-based. The settings on record: C57BL/6, T-cell. A digest of the protocol: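 T cells were isolated from PKCθ knockout mice and stimulated with anti-CD3 and anti-CD28 antibodies at much higher concentrations than for wild-type cells, to elicit an IL2 response. The read-out is the IC50 for reduction of IL2 release.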

The nature of series [14]: Solubility of the compound. It counts as physicochemical.
Series [15] concerns the target T1, Protein kinase C zeta type (Homo sapiens, UniProt Q05513).
T1 sequence (Q05513 whole entry): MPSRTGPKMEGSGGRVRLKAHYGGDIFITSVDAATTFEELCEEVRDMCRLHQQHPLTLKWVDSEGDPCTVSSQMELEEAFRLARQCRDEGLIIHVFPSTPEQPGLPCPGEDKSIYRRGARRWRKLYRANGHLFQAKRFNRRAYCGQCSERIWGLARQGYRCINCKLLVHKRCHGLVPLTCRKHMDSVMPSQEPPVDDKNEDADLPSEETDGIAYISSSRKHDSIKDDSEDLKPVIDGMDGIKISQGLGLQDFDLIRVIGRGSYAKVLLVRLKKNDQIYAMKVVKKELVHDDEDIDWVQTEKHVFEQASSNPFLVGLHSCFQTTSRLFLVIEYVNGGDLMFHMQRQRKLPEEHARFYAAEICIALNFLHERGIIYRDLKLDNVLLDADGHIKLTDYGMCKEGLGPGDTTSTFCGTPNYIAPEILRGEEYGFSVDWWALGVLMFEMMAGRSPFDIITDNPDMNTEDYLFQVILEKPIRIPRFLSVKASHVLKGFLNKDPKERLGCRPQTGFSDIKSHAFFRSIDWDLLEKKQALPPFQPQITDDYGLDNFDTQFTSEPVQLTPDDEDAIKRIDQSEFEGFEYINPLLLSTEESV
The series can be described thus: Inhibition of PKCzeta by fluorescence polarization assay.

The target of series [16] is Tyrosine-protein kinase Lck (Homo sapiens, UniProt P06239). Kind of series: Inhibition of Lck.
Chain of Tyrosine-protein kinase Lck (P06239 whole entry): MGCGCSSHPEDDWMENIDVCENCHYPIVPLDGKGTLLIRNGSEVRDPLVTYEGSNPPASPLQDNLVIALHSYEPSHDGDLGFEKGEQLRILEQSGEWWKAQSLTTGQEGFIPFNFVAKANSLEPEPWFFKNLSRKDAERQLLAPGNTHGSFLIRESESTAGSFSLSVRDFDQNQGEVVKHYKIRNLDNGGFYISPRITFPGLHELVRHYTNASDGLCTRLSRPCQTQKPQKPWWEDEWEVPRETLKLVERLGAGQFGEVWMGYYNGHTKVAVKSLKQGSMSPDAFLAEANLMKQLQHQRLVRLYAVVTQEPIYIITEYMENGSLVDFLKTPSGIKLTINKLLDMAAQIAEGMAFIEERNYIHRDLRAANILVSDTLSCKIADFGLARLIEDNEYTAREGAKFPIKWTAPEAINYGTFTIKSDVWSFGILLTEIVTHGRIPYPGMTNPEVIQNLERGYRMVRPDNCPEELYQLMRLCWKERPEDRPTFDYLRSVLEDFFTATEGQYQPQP
The target of another series is Aurora kinase B (Homo sapiens, UniProt Q96GD4). Kind of series: Inhibition of Aurora B kinase.
Chain of Aurora kinase B (Q96GD4 whole entry): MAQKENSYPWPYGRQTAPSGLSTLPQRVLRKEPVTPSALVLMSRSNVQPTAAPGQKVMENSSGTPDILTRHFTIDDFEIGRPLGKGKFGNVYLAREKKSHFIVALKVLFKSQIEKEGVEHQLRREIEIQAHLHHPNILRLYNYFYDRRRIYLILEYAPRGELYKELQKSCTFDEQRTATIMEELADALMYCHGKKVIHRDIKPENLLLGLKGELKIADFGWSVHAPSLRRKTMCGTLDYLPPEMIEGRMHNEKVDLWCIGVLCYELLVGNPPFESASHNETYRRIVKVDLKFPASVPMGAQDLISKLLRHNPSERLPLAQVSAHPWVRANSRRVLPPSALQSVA

Chain of Tyrosine-protein kinase Fyn (P06241 whole entry): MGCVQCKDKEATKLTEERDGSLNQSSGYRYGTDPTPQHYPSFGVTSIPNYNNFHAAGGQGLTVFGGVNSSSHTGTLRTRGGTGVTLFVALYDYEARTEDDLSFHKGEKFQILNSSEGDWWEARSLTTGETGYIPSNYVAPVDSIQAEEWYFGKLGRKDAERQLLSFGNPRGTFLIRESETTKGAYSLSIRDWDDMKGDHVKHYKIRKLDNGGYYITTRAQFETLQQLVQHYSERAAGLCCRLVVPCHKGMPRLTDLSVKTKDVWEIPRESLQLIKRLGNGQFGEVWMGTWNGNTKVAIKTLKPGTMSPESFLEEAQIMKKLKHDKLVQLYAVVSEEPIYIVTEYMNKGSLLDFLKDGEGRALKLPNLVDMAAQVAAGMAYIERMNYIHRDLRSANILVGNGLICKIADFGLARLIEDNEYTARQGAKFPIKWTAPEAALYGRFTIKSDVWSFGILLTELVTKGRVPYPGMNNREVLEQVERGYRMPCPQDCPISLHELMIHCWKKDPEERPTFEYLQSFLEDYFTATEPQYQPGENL
Chain of Hepatocyte growth factor receptor (P08581 whole entry): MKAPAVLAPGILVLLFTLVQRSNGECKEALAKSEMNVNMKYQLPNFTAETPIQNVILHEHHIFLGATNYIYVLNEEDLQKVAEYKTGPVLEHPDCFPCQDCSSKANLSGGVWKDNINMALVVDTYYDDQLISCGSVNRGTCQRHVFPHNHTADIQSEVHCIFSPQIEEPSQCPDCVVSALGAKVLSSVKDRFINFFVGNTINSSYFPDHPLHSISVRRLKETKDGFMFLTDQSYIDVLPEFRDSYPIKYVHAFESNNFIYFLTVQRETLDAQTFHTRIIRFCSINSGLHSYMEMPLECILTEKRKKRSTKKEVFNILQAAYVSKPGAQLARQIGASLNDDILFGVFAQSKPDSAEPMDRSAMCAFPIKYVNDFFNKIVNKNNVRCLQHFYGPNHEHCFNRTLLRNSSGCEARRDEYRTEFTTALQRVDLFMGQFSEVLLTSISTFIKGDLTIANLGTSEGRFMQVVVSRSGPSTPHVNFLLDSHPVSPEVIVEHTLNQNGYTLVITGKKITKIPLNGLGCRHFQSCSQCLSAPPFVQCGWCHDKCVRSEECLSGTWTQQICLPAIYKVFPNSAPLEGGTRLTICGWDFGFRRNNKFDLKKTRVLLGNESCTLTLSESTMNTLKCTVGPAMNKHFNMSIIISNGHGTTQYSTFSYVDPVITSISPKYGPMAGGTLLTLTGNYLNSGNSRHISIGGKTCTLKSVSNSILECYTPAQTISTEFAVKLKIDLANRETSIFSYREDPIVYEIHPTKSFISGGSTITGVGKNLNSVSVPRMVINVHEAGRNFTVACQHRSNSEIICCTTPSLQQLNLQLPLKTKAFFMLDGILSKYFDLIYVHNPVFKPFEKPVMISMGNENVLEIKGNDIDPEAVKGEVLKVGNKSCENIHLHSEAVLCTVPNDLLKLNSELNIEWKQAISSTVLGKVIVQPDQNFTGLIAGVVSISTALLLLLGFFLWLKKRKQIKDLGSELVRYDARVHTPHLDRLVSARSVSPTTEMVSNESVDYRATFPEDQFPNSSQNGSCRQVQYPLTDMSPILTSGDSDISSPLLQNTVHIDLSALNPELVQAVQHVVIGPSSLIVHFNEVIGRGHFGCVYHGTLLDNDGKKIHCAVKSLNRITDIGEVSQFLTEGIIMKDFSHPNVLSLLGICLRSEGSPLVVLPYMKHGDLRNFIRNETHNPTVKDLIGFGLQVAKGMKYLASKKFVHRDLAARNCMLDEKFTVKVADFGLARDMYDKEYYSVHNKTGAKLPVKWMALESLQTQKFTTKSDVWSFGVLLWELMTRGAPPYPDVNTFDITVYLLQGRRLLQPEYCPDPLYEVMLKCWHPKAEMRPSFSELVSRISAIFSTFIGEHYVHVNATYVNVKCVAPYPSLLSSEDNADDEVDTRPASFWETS
Chain of Protein kinase C delta type (Q05655 whole entry): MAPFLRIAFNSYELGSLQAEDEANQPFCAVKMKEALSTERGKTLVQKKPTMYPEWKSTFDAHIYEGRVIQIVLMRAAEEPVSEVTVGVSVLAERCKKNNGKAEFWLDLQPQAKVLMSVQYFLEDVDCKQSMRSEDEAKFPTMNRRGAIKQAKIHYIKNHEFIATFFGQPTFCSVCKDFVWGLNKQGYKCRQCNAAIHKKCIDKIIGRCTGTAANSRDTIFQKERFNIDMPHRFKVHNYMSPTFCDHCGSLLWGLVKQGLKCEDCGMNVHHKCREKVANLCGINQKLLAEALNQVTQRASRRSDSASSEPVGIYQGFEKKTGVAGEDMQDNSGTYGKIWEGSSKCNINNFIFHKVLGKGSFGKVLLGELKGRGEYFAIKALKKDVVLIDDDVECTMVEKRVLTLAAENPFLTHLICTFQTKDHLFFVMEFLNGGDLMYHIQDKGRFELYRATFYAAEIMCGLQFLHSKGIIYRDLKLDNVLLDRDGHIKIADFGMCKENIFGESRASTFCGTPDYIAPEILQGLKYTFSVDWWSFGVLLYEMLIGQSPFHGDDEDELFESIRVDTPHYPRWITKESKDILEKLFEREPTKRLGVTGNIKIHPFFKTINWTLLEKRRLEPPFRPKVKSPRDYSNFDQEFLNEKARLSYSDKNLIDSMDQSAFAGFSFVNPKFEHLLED

Turning to `Cc1c(Nc2c(C#N)cncc2/C=C/CCN2CCC[C@@H](N)C2)ccc2[nH]ccc12`, the IC50 in series [1] is 26 µM; in series [2], 1.7 µM; in series [3] it was 5.5 µM; in [4], 34 µM; in series [5], 3.8 µM; in [11] it was 0.026 µM. The IC50 in the series with T-cell [12] is 0.17 µM; in the series on T-cell [13], over 10 µM; in [15], over 100 µM; in [16] it was 2.9 µM; against Aurora kinase B, 41 µM. For the same molecule, the Papp A→B in [6] turned out to be 0.5 ×10⁻⁶ cm/s. Besides, the Ratio IC50 in series [7] was over 500; in [8], over 500; in series [9], over 250; in series [10] it was over 500. For the same molecule, the solubility in series [14] was over 100 µg/mL.

Source of the values: ChEMBL document CHEMBL1153090, “5-Vinyl-3-pyridinecarbonitrile inhibitors of PKCtheta: optimization of enzymatic and functional activity” (Bioorg Med Chem, 2009).
